In the library only some 1.8% were active in any assay of this set; here they are far more common.
CHRM5 PAM: human M5 muscarinic receptor positive allosteric modulators, primary screen, CHO-K1 cells, Fluo-8 calcium fluorescence | Muscarinic acetylcholine receptor M5 (Homo sapiens), P08912 | CHO-K1 hM5, ACh EC20 PAM; 0% = ACh EC20, 100% = ACh EC100 | activation, % at 3 µM | 0.3% of 360,000 active | AID 624038, 2012;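 active = activation above the run cutoff, the mean activation of all test compounds plus 3 SD, cut at about 18% in these data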
Target sequence (P08912 whole entry, looked up): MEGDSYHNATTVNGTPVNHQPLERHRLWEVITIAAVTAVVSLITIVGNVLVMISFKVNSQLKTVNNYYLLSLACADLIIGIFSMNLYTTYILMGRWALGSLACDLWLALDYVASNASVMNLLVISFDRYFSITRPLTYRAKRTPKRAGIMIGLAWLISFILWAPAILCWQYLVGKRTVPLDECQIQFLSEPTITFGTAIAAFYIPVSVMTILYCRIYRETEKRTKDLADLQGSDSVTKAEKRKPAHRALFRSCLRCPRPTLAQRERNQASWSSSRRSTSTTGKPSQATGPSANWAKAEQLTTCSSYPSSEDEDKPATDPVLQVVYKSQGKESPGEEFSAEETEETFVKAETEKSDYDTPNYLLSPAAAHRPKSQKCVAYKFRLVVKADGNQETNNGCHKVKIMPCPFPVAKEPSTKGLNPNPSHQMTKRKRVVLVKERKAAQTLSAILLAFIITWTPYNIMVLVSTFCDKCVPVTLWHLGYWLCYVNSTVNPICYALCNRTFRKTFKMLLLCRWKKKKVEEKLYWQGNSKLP
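Assay system: CHO-K1 hM5 cells. Also added: acetylcholine at EC20 concentration, added after compound. Dosing: 3 µM, single dose. Times: compound preincubation 140 s before EC20 acetylcholine addition. Signal: Fluo-8 calcium fluorescence. Measure: % activation relative to EC20 and EC100 ACh responses. Repeats: singlicate, one well per test compound.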
CHRM4 agonist: human M4 muscarinic receptor agonists, primary screen, CHO-K1 cells, Fluo-8 calcium fluorescence. Muscarinic acetylcholine receptor M4 (Homo sapiens), P08173. CHO-K1 hM4/Gqi5; vehicle 0%, full acetylcholine response 100%. activation, % at 3 µM. 0.14% of 360,000 active;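 active = activation above the run mean over all test wells plus 3 SD, cut at about 32% in these data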;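 note: peak over basal fluorescence ratio per well then scaled between controls; 0% = DMSO wells and 100% = acetylcholine at EC100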
CHRM5 antagonist: human M5 muscarinic receptor antagonists, primary screen, CHO cells, Fluo-8 calcium fluorescence; inhibition, % at 3 µM; 0.59% of 360,000 active; Muscarinic acetylcholine receptor M5 (Homo sapiens), P08912; CHO-hM5 cells, ACh EC80;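 active = inhibition above a per-plate cutoff, the mean of that plate's test compounds plus 3 SD, cut at about 27% in these data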;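 note: 0% = acetylcholine EC80 with DMSO and 100% = DMSO without agonist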
CHRM4 PAM: human M4 muscarinic receptor positive allosteric modulators, primary screen, CHO-K1 cells, Fluo-8 calcium fluorescence; Muscarinic acetylcholine receptor M4 (Homo sapiens), P08173; CHO-K1 hM4/Gqi5, ACh EC20; 0% = ACh EC20, 100% = maximal ACh; activation, % at 3 µM; 0.4% of 360,000 active;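 active = activation above its plate's cutoff, the mean activation of sample wells plus 3 SD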
CHRM4 antagonist: human M4 muscarinic receptor antagonists, primary screen, CHO cells, Fluo-8 calcium fluorescence; AID 624125, 2012; CHO-hM4 cells, ACh EC80; Muscarinic acetylcholine receptor M4 (Homo sapiens), P08173; inhibition, % at 3 µM; 0.73% of 360,000 active;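 active = inhibition above its plate's cutoff, the mean inhibition of sample wells plus 3 SD, cut at about 27% in these data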;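 note: 0% = acetylcholine EC80 with DMSO and 100% = DMSO without agonist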
M5 ag: human M5 muscarinic receptor agonists, primary screen, CHO-K1 cells, Fluo-8 calcium fluorescence; Muscarinic acetylcholine receptor M5 (Homo sapiens), P08912; CHO-K1 hM5 cells; 0% DMSO wells, 100% maximal acetylcholine response; activation, % at 3 µM; 0.19% of 360,000 active; AID 624037, 2012;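 active = activation above the run's mean over test compounds plus 3 SD, cut at about 23% in these data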;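 note: signal is peak over basal fluorescence ratio across the kinetic read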
The depositor's hits bear a star; ! = not active in a repeat.

SMILES	CHRM5 PAM	CHRM4 agonist	CHRM5 antagonist	CHRM4 PAM	CHRM4 antagonist	M5 ag
O=C(CN1CCCC1)NC(=O)NC1CCCC1	7	0	-2	-1	1	0
CC(=O)c1ccc(NC(=O)CSc2nnc(NC(=O)c3ccco3)s2)cc1	9	1	0	21*	1	-3
O=[N+]([O-])c1c(O)c(Cl)cc(Cl)c1Cl (tested in a mixture with another compound)	-3	15	6	6	-6	5
Cc1cc(Br)cn2c(Cc3ccccc3)c(-c3ccco3)nc12	4	-1	-6	-7	-5	4
COc1ccc(C2CCc3cc(OC)c(OC)cc3C2NC=O)cc1OC (stereo not given)	3	1	-8	6	-9	0
Cc1ccc(NC(=O)C2CCN(S(=O)(=O)c3ccc4c(c3)NC(=O)C(C)S4)CC2)cc1Cl (stereo not given)	-12	12	28*	-11	29*	-2
O=C(COc1ccccc1)N1c2ccccc2Sc2ccccc21	-5	-2	1	-26	5	-4
CCOC(=O)N1CCN(C(=O)CCCCn2c(=S)[nH]c3ccsc3c2=O)CC1	12	0	-5	19*	-20	3
CN(C)N(Cc1ccccc1)C(=O)C(O)(c1ccccc1)c1ccccc1	-12	10	-2	-12	-5	-23
CCOc1ccc(N(CC(=O)NCCc2ccccc2)C(=O)c2csnn2)cc1	-5	2	4	16*	-29	-2
CS(=O)(=O)N(CC(=O)N1CCCCCC1)c1ccccc1	0	1	8	-3	10	-7
O=C1NC(=O)C2(N1)c1ccccc1-c1ccccc12	4	0	9	-1	-1	0
CNC(=O)c1cc(Oc2ccc(NC(=O)Nc3ccc(Cl)c(C(F)(F)F)c3)cc2)ccn1	-31	21	30*	-15	32*	3
CC1CCCCN1C(=O)CSc1nc(N)cc(=O)[nH]1 (stereo not given)	4	1	-5	3	10	-2
O=C(CCCn1ncn2c(cc3occc32)c1=O)NCc1cccc(Cl)c1	2	3	3	20*	-13	-3
COC(=O)c1ccc2[nH]c(C)cc(=O)c2c1	1	0	-2	-18	55*	-3
COCc1ccc(CN2CCC(n3nccc3NC(=O)c3ccc4c(c3)OCO4)CC2)o1	-4	1	8	-2	-3	0
CCOc1ccc(S(=O)(=O)N2CCCC(C(=O)Nc3ccccc3)C2)cc1 (stereo not given)	-5	1	17	0	-6	-1
CC(=O)c1sc(NC(=O)CCS(=O)(=O)c2ccccc2)nc1C	14	1	-9	17*	1	1
CCCS(=O)(=O)NC(=O)C1(C)CCCN(C(=O)c2c(C)noc2C)C1 (stereo not given)	-6	0	5	-1	3	0
CCC(=O)N1CCc2cc(S(=O)(=O)CCC(=O)Nc3nc(C)cs3)ccc21	28*	1	-3	6	-10	-1
COc1cccc(/C=C2\C(=O)C(=O)c3ccccc32)c1	1	1	-5	-2	31*	-2
CCOC(=O)c1ccc(NC(=O)c2ncn3c2C(=O)N[C@H](C)C3)cc1	-4	0	-7	17*	-23	1
COc1ccc(-c2csc(C(C)(O)c3cccnc3)n2)cc1 (stereo not given)	-7	10	8	0	-15	6
Cc1ccc(C)c(NC(=O)C(NCC(C)(C)N2CCOCC2)c2ccccc2)c1 (stereo not given)	-35	1	13	-26	76*	-17
SMILES	CHRM5 PAM	CHRM4 agonist	CHRM5 antagonist	CHRM4 PAM	CHRM4 antagonist	M5 ag
O=C(NC(Nc1nc2ccc([N+](=O)[O-])cc2s1)(C(F)(F)F)C(F)(F)F)c1ccccc1Cl	-19	7	49*	-10	15	6
CC(=O)N1CCN(c2nc3ccc(Br)cc3s2)CC1	6	5	-10	0	-2	1
CN(c1ccccc1)S(=O)(=O)c1cccc(NC(=O)CSc2nncs2)c1	-17	15	25	-24	27*	8
O=C(CCCc1c[nH]c2ccccc12)NCCc1c[nH]c2ccccc12	1	8	4	-2	6	2
CCOC(=O)N1CCC(N2CCN(c3cc(C)ccc3C)CC2)CC1	-16	8	55*	-20	15	-7
O=C(CCSCc1ccccc1Cl)N1CCN(c2cccc(Cl)c2)CC1	0	0	-11	23*	-17	-1
CCOC(=O)C(NC(=O)C1C(C)N1S(=O)(=O)c1ccc(C)cc1)C(=O)OCC (stereo not given)	-3	1	5	4	-2	-4
COC(=O)c1cnn(-c2ccccc2)c1/C=N/NC(=S)Nc1ccccc1	7	0	-2	1	-8	0
N#CCCn1cc(/C=N/NC(=O)c2ccncc2)c(-c2ccc(F)cc2)n1	-2	1	5	-3	3	-1
O=C(CN1CCCC1)N1c2ccccc2Sc2ccccc21	-14	0	59*	-25	61*	-10
CCOC(=O)C1(C)CCCN(C(=O)COc2ccccc2)C1 (stereo not given)	-2	1	-2	2	-10	1
CC1(c2ccc(OC(F)F)cc2)NC(=O)N(CC(=O)Nc2ccc(OC(F)F)cc2)C1=O (stereo not given)	7	38*	22	-7	16	27*
CC1=CC2(O)OCCN(CCO)C2=CC1=O (stereo not given)	-12	0	28*	9	3	1
CCN(CC)CCC#CC(O)(c1ccccc1)c1ccccc1	-18	0	99*	-18	84*	-8
Cc1ccccc1OCc1n(CC(=O)OC2CC(C)CCC2C(C)C)c2ccccc2[n+]1C (stereo not given)	-19	3	44*!	-17	35*	-9
O=c1[nH]c(=O)n2ncnc2[nH]1	0	0	-2	4	-5	0
COc1ccc(N2C(=O)c3ccc(C(=O)Nc4ccccc4O)cc3C2=O)cc1	-3	0	20	4	-5	2
CCCCNC(=O)c1sc(=S)n2c1[nH]c(=O)c1ccc(C(=O)NCCc3ccc(OC)c(OC)c3)cc12	25*	0	-27	15	4	2
Cc1ccc(-c2csc(NC(=O)c3ccco3)n2)cc1C	6	1	8	1	6	26*
O=C1CSC(=Nc2cccc(C(=O)O)c2)N1	-4	1	7	15*	-4	6

Compound activity: PubChem BioAssay, The Scripps Research Institute Molecular Screening Center
